Data on three compounds can be found in publication PMC4273560 (Neurobiology of disease, 2014).

“Also recorded” adds a separate entry of the source. Ends that are not written are not given here. Peptide text beside a SMILES is read from it. * marks the point of attachment. FITC = O=C1OC2(c3ccc(O)cc3Oc3cc(O)ccc32)c2ccc(NC(=S)*)cc21

One data set relates to mBMEC. The data set is classed as cell-based, mouse. The following applies: 12 h.
The target in data set [1] is T1, JAM-A (Mus musculus, UniProt O88792).
T1 sequence (O88792 27-300): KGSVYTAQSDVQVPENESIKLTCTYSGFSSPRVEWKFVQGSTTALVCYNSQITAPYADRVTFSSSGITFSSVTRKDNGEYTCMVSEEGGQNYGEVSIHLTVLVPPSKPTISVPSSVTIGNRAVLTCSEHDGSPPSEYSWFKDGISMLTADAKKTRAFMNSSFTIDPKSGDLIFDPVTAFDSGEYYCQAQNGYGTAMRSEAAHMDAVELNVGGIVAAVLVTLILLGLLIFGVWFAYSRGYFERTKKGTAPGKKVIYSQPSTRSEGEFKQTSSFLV
The data set is classed as binding. The method in brief:
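mBMEC (first passage) plated in 96-well plates and incubated with a constant level of FITC-labelled peptide plus increasing unlabelled peptide. Cells washed 3× and fixed in 4% paraformaldehyde for 15 min at room temperature. Fluorescence read on a plate reader. Percent inhibition plotted against concentration and IC50 read from the curve. Three independent experiments.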

The test system of the next data set is BBB, FITC-inulin. The conditions noted are these: mouse, in vivo.
Data set [2] can be described thus: Physiological variables of mice before, during and 6 hrs after tMCAO. The data set is classed as in vivo, mouse. The conditions noted are these: ip injection, n = 10.
Data set [3] deals with neutrophils and monocytes in blood. The conditions noted are these: mouse, in vivo.
A further data set concerns mBMEC monolayers. Briefly: In vitro permeability of mBMEC monolayers to inulin. The data set is classed as cell-based, mouse. The following applies: JAM-Ap 0.1–1000 μg/ml, 0–72 h.
For data set [4], the system named is ICAM-1. Briefly: Cell-based ELISA, ICAM-1 surface expression on mBMEC. Also noted: species or system mouse. The conditions noted are these: CCL2 100 ng/ml.
Data set [5] concerns the target T1, JAM-A. Briefly: Cell-based ELISA, JAM-A surface expression on mBMEC. The following applies: CCL2 100 ng/ml; 2 and 24 h; p < 0.001.
Data set [6] deals with T1, JAM-A. The conditions noted are these: brain endothelial cells; ref Stamatovic et al., 2012; cited from earlier work.
Data set [7] relates to ICAM-1. Briefly: Cross binding of JAM-Ap-FITC to ICAM-1. The following applies: increasing concentrations of anti-ICAM-1 antibody; presence and absence of JAM-A. More on the design: species or system mouse. The gist of the method:
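bEnd.3 JAM-A-knockdown cells (stable shRNA) and JAM-A-expressing mBMEC in 96-well plates were primed with IL-1β plus TNF-α for 6 h or OGD/reoxygenation for 24 h in DMEM. They then received FITC-peptide with or without increasing anti-ICAM-1 antibody in D-PBS for 30 min at 4 °C. Cells washed 3×, fixed in 4% paraformaldehyde, and fluorescence read. FITC-scrambled peptide served as control.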

The next data set relates to CD31 + brain microvessel. The following applies: mouse, in vivo.

The IC50 is the concentration at which inhibition is half-maximal. Regarding NPKSTRAFSNDDYVLNPTTG [JAM-Ap], in the data set on mBMEC, the “cell viability after treatment” value is more than 99%. Further, the midpoint of inhibition against JAM-A [1], the IC50, lay at 25 nM. Besides, in the data set on BBB, FITC-inulin, the “BBB permeability in control mice” value is listed as “no effect on permeability”. In data set [2] (15 min MCAO), this compound displayed a Glucose of 142 ± 6 g/dL, a PCO2 of 34±2, a PO2 of 110±7 and a pH of 7.32±0.012. This compound displayed a rCBF in [2] (15 min MCAO) of 13±2%. In [2] (6 hr post-tMCAO), this compound displayed a Glucose of 128 ± 9 g/dL, a PCO2 of 36±1, a PO2 of 115±10 and a pH of 7.36±0.018. For the same compound, in data set [2] (6 hr post-tMCAO), the rCBF is 100±1%. In addition, in data set [2] (before), the Glucose came out at 135 ± 3 g/dL, the PCO2 stood at 32±2, the PO2 is reported as 123±5 and the pH is recorded as 7.36±0.03. The rCBF in data set [2] (before) amounted to 100±0%. In data set [3], the “blood MO (monocytes)” value was 3.95 10^8 and the “blood PMN” value is listed as 0.99 10^9/l. Also, the “effect on barrier permeability to inulin (5 kDa), in vitro” value in the data set on mBMEC monolayers is “no effect on barrier permeability to inulin”.

With CCL2: chemokine CCL2 (PeproTech), the ICAM-1 surface expression result with ICAM-1 [4] was “surface expression was also increased; also recorded: A similar degree of surface accumulation”. Also, the “cell surface (apical) expression of JAM-A” value in the data set with JAM-A [5] is “increased apical membrane JAM-A expression; also recorded: an increase in cell surface (apical) expression of JAM-A”. Also, in the data set with JAM-A [6], the JAM-A relocalization entry is “JAM-A became relocalized from the lateral to the apical membrane of brain endothelial cells”.

On to `CC(C)C[C@H](NC(=O)[C@@H](NC(=O)[C@H](Cc1ccc(O)cc1)NC(=O)[C@H](CC(=O)O)NC(=O)[C@H](CC(=O)O)NC(=O)[C@H](CC(N)=O)NC(=O)[C@H](CO)NC(=O)[C@H](Cc1ccccc1)NC(=O)[C@H](C)NC(=O)[C@H](CCCNC(=N)N)NC(=O)[C@@H](NC(=O)[C@H](CO)NC(=O)[C@H](CCCCNC(=S)Nc1ccc2c(c1)C(=O)OC21c2ccc(O)cc2Oc2cc(O)ccc21)NC(=O)[C@@H]1CCCN1C(=O)[C@@H](N)CC(N)=O)[C@@H](C)O)C(C)C)C(=O)N[C@@H](CC(N)=O)C(=O)N1CCC[C@H]1C(=O)N[C@H](C(=O)N[C@H](C(=O)NCC(=O)O)[C@@H](C)O)[C@@H](C)O` [JAM-Ap-FITC] (H-NPK(FITC)STRAFSNDDYVLNPTTG-OH; N-terminus and C-terminus assumed), for which, in the data set on ICAM-1 [7], the “binding affinity for ICAM-1” value was “very low binding affinity”. Also, in the data set with CD31 + brain microvessel, the “accumulation at luminal side of CD31 + brain microvessel” value is reported as “high accumulation”; the “association with CD45 + cells in brain” value was “not associated with CD45 + cells”; the “nonspecific trapping in ischemic lesion” value is recorded as “comparable with labeled control peptide (cp), at the level of threshold”. Besides, in the data set on CD31 + brain microvessel (ip), the “accumulation in liver and lung microvessels or tissue” value is given as “did not detect significant amount”.
